XBP1 UPR activ = activators of adaptive arm of unfolded protein response (XBP1) | hit rate 0.33% among 330,000 | AID 463104 | activation, % at 20 µM | CHO-XBP1 luciferase reporter, IRE1-XBP1 UPR activation, luminescence; percent of tunicamycin response, DMSO as zero;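 active means versus positive control, 20 µM dose yields 30% or more activation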
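incubation = overnight seeding at 37 °C, 6 h compound treatment at 37 °C | assay system = CHO-XBP1 cells stably carrying IRE1-XBP1-driven luciferase reporter | input = 1000 cells per well | detection = luciferase luminescence | dosing = single point, 20 µM final compound, 1% DMSO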
CHOP UPR activ = activators of apoptotic arm of unfolded protein response (CHOP); activation, % at 10 µM; AID 449763; CHO-CHOP luciferase reporter, UPR activation, luminescence; percent of tunicamycin response over DMSO baseline; hit rate 0.34% among 330,000;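 active means at 10 µM dose, activation of 40% or more, normalized to positive control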
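System: CHO CHOP reporter cells. Amount: 500 cells per well. Buffer or medium: F12 medium, 10% FBS. Compound dosing: one dose, 10 µM in 0.5% DMSO. Incubation: 6 h compound exposure at 37 °C after overnight seeding. Technique: Steady-Glo luciferase luminescence. Benchmarks: tunicamycin and DMSO controls.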
697 NFkB inh = inhibitors of the PMA/ionomycin-induced NF-kB reporter in 697 B cells; 697 B-cell NF-kB luciferase reporter, 16 h; inhibition, % at 4 µM; hit rate 0.33% among 330,000; AID 435022; in the data active means inhibition above about 35%
CHOP inh = blocks CHOP induction under ER stress; inhibition, % at 10 µM; CHO-K1 CHOP-promoter luciferase, tunicamycin-induced, 15-18 h; AID 2732; hit rate 3.8% among 220,000;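 active means compounds that reduced the stress-induced luciferase reporter signal by more than about 70% of percent inhibition, limit read from the data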
Jurkat NFkB inh = lowers PMA/ionomycin-induced NF-kB signal in Jurkat cells. inhibition, % at 4 µM. hit rate 0.53% among 330,000. PMA/ionomycin-induced NF-kB luciferase reporter, luminescence. AID 435003; in the data active means inhibition above about 50%
Large screens that a line does not name were inactive. This is one part of a sample in which hits are shown more often than they occur.

OCCNCc1cc(Br)ccc1OCc1ccc(Cl)cc1Cl	CHOP inh 90 (no result: XBP1 UPR activ, CHOP UPR activ, 697 NFkB inh, Jurkat NFkB inh)
CCCOC(=O)COC(=O)c1ccccc1NC(=O)c1ccccc1	none
Cc1ccc(C(=O)N2CCN(c3ccc(NC(=O)c4ccc(Br)o4)cc3)CC2)cc1	CHOP inh 71.7
COc1ccc(-c2nnc(SCC(=O)Nc3nc4ccccc4s3)n2C)cc1	CHOP inh 93
O=c1c2ccccc2sn1-c1ccc(S(=O)(=O)N2CCCC2)cc1	CHOP inh 87
O=c1oc2cc(Br)ccc2n1CSC1=NCCS1	CHOP inh 71
c1ccc(Sc2cnc3ccccc3n2)cc1	none
CCc1ccc(NC(=O)c2c(C(=O)Nc3ccccc3)sc3nc(C)cc(=O)n23)cc1	CHOP inh 82
Cc1ccc(-n2nc(C)c3c(C)c(CCC(=O)NCc4ccccc4)c(C)nc32)cc1	CHOP inh 70
C/C(=N\NC(=O)c1c[nH]c2ccccc12)c1ccccn1	none
O=C(Nc1ccc2nc(-c3cccs3)c(-c3cccs3)nc2c1)NC1CC1	CHOP inh 92
Cc1ccc(C)c(N2CCN(C(=O)C3CCN(c4nc(C)cc(C)n4)CC3)CC2)c1	CHOP inh 88
C/C(=N\Nc1nncc2ccccc12)c1ccc(C(C)(C)C)cc1	none (no result: CHOP inh)
Cc1cc2ncn(C(=O)c3c(-c4ccccc4Cl)noc3C)c2cc1C	CHOP inh 76
CC(C)C[C@H](NC(=O)c1nc[nH]c1C(=O)N[C@@H](CCCCN)C(=O)OC(C)(C)C)C(=O)OC(C)(C)C	none (no result: CHOP inh)
O=C(NC(=S)Nc1ccc(N2CCCC2)cc1)c1ccc(F)cc1	none (no result: CHOP inh)
COc1ccc(-c2nc3c(c(=O)[nH]c(=O)n3Cc3ccccc3)n2Cc2ccccc2)cc1	CHOP inh 76
COc1cc(CCN2C(=O)c3cccc4cccc(c34)C2=O)c(S(=O)(=O)N2CCC(C)CC2)cc1OC	none
O=C(N/N=C/c1cccs1)c1cccc(S(=O)(=O)Nc2ccc(Cl)cc2)c1	none
COC(=O)c1cc(Nc2cc(C)c3ccc(O)cc3n2)cc(C(=O)OC)c1	CHOP inh 71
COc1ccc(Cl)cc1N(CC(=O)NCC(C)C)S(=O)(=O)c1ccc(C)c([N+](=O)[O-])c1	none
CN(C)S(=O)(=O)c1cccc(-n2sc3ccccc3c2=O)c1	CHOP inh 93
Cc1ccc2c(c1)SC1=NC(c3ccccc3)(C(F)(F)F)NC(=O)N12 (stereo not given)	CHOP inh 70
O=C(c1cnccn1)N1CCN(C/C=C/c2ccccc2)CC1	none
O=C(/C=C/c1ccccc1)N/C(=C/c1ccccc1)C(=O)N1CCCCC1	none
S=c1[nH]nc(Cc2cccs2)n1-c1ccccc1	none
CCCCCOc1ccc(C(=O)NCC(=O)NCC(=O)OCC)cc1	none
COCCn1c(SCC(=O)Nc2cc(C)on2)nc2ccccc2c1=O	none (no result: CHOP inh)
C/C(=N\N=C(c1ccccc1)c1ccccc1)c1cccs1	none
CC(=O)c1sc(NC(=O)c2ccc(F)cc2)nc1-c1ccccc1	CHOP inh 75.2
Cc1cc(C)n(-c2ccc(C(=O)N3CCN(S(=O)(=O)c4ccc(Cl)cc4)CC3)cc2)n1	none (no result: CHOP inh)
Cc1nn(Cc2ccc([N+](=O)[O-])cc2)c(=O)n1-c1ccccc1	none
c1ccc(Cn2c(-c3ccco3)nc3nc4ccccc4nc32)cc1	none
N#C/C(=C\c1cccc([N+](=O)[O-])c1)C(=O)NCc1ccc(Cl)cc1	CHOP inh 92 (no result: XBP1 UPR activ, CHOP UPR activ, 697 NFkB inh, Jurkat NFkB inh)
CCCn1c(=N)n(CC(=O)c2ccc([N+](=O)[O-])cc2)c2ccccc21	none
COc1cc(Cl)ccc1OCc1cc(C(=O)N(C)CCc2cnn(C)c2)no1	none (no result: CHOP inh)
COc1cc(NC(=O)Cc2ccccc2)ccc1NC(=O)c1ccccc1	none (no result: CHOP inh)
COc1ccc(Cn2c(CCC(=O)Nc3ccc(C)c(C)c3)nc3cccnc32)cc1	CHOP inh 86
Cc1ccc(CSCCNC(=O)c2ccc(C)cc2)cc1	none
CCOC(=O)CN(C(=O)c1ccccc1)c1ccccc1C	none
